What was measured:
[1] = Gadolinium(III) stability constants (log K value) for the compound polyamino carboxylate derivative; assay type: physicochemical; conditions: 0.1 M KCl
Summary of the method: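 Potentiometric titration under argon at 25.00(5) °C in 0.100 M KCl, meter calibrated to read -log [H+] with dilute standard HCl. LDTPA with an equimolar amount of GdCl3 titrated with CO2-free 0.0999 M KOH, added in 0.100 mL aliquots, up to pH 11. Ligand protonation constants came from a parallel titration without metal. Constants were computed from the titration data.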

[2] = species on record: Rattus norvegicus; assay: Biodistribution of Gd-LDTA (conjugated with mannose BSA) protein using [111In]- in mature female Sprague-Dawley rat colon after injecting for 48 hour.; assay type: ADME, organism-based; conditions: in vivo
[3] = species on record: Rattus norvegicus; assay: Biodistribution of In-LDTA (conjugated with mannoseBSA) protein using [111In]- in mature female Sprague-Dawley rat colon after injecting for 4 hour.; assay type: ADME, organism-based; conditions: in vivo
Summary of the method: (§1)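 SCN-LDTPA was coupled (pH 9 bicine, 24 h, RT) to BSA, mannosylated BSA or galactosylated BSA and FPLC-purified. The conjugate (400 μg) was labeled with 340 μCi 111In acetate at pH 5.5 for 45 min and gel-filtered. Mature female Sprague-Dawley rats received 19 μg of conjugate; four rats per time point. Blood, liver, bone, kidney and colon were taken and reported as %ID/organ.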

[4] = species on record: Rattus norvegicus; assay: Biodistribution of In-LDTA (conjugated with mannoseBSA) protein using [111In]- in mature female Sprague-Dawley rat colon after injecting for 48 hour.; assay type: ADME, organism-based; conditions: in vivo; summary of the method: as §1
[5] = species on record: Rattus norvegicus; assay: Biodistribution of In-LDTA (conjugated with galactose BSA)protein using [111In]- in mature female Sprague-Dawley rat bone after injecting for 1 hour.; assay type: ADME, organism-based, Bone element; conditions: in vivo; summary of the method: as §1
[6] = species on record: Rattus norvegicus; assay: Biodistribution of In-LDTA (conjugated with galactose BSA)protein using [111In]- in mature female Sprague-Dawley rat bone after injecting for 24 hour.; assay type: ADME, organism-based, Bone element; conditions: in vivo; summary of the method: as §1
[7] = species on record: Rattus norvegicus; assay: Biodistribution of In-LDTA (conjugated with galactose BSA)protein using [111In]- in mature female Sprague-Dawley rat colon after injecting for 4 hour.; assay type: ADME, organism-based; conditions: in vivo; summary of the method: as §1
[8] = species on record: Rattus norvegicus; assay: Biodistribution of In-LDTA (conjugated with galactose BSA)protein using [111In]- in mature female Sprague-Dawley rat kidney after injecting for 1 hour.; assay type: ADME, organism-based; conditions: in vivo; summary of the method: as §1
[9] = species on record: Rattus norvegicus; assay: Biodistribution of In-LDTA (conjugated with galactose BSA)protein using [111In]- in mature female Sprague-Dawley rat liver after injecting for 24 hour.; assay type: ADME, organism-based; conditions: in vivo; summary of the method: as §1
[10] = species on record: Rattus norvegicus; assay: Biodistribution of Gd-LDTA (conjugated with mannose BSA) protein using [111In]- in mature female Sprague-Dawley rat bone after injecting for 1 hour.; assay type: ADME, organism-based, Bone element; conditions: in vivo
Summary of the method: (§2)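 Conjugate of SCN-LDTPA with BSA, mannosylated BSA or galactosylated BSA (10 equiv chelate, pH 9 bicine, RT 24 h; FPLC-purified) was labelled with 340 μCi 111In acetate at pH 5.5 for 45 min. It was then gel-filtered (Biospin-6) and checked for purity by FPLC. Mature female Sprague-Dawley rats received 19 μg of conjugate. Four rats per time point (1, 4, 24, 48 h) were killed; blood, liver, bone, kidney and colon were taken and %ID/organ was calculated.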

[11] = species on record: Rattus norvegicus; assay: Biodistribution of In-LDTA (conjugated with mannoseBSA) protein using [111In]- in mature female Sprague-Dawley rat liver after injecting for 48 hr.; assay type: ADME, organism-based; conditions: in vivo; summary of the method: as §1
[12] = species on record: Rattus norvegicus; assay: Biodistribution of In-LDTA (conjugated with mannoseBSA)protein using [111In]- in mature female Sprague-Dawley rat blood after injecting for 4 hour.; assay type: ADME, organism-based; conditions: in vivo; summary of the method: as §1
[13] = species on record: Rattus norvegicus; assay: Biodistribution of In-LDTA (conjugated with mannoseBSA)protein using [111In]- in mature female Sprague-Dawley rat blood after injecting for 1 hour.; assay type: ADME, organism-based; conditions: in vivo; summary of the method: as §1
[14] = species on record: Rattus norvegicus; assay: Biodistribution of In-LDTA (conjugated with BSA) protein using [111In]- in mature female Sprague-Dawley rat blood after injecting for 48 hour.; assay type: ADME, organism-based; conditions: in vivo; summary of the method: as §1
[15] = species on record: Rattus norvegicus; assay: Biodistribution of In-LDTA (conjugated with mannoseBSA) protein using [111In]- in mature female Sprague-Dawley rat kidney after injecting for 4 hour.; assay type: ADME, organism-based; conditions: in vivo; summary of the method: as §1
[16] = species on record: Rattus norvegicus; assay: Biodistribution of Gd-DTA (conjugated with BSA)protein using [111In]- in mature female Sprague-Dawley rat blood after injecting for 96 hour.; assay type: ADME, organism-based; conditions: in vivo
[17] = species on record: Rattus norvegicus; assay: Biodistribution of Gd-DTA (conjugated with BSA)protein using [111In]- in mature female Sprague-Dawley rat colon after injecting for 24 hour.; assay type: ADME, organism-based; conditions: in vivo; summary of the method: as §2
[18] = species on record: Rattus norvegicus; assay: Biodistribution of Gd-LDTA (conjugated with galactose BSA) protein using [111In]- in mature female Sprague-Dawley rat blood after injecting for 4 hour.; assay type: ADME, organism-based; conditions: in vivo; summary of the method: as §2
[19] = species on record: Rattus norvegicus; assay: Biodistribution of Gd-LDTA (conjugated with galactose BSA) protein using [111In]- in mature female Sprague-Dawley rat bone marrow after injecting for 4 hour.; assay type: ADME, organism-based; conditions: in vivo
[20] = species on record: Rattus norvegicus; assay: Biodistribution of Gd-LDTA (conjugated with galactose BSA) protein using [111In]- in mature female Sprague-Dawley rat colon after injecting for 24 hour.; assay type: ADME, organism-based; conditions: in vivo; summary of the method: as §2
[21] = species on record: Rattus norvegicus; assay: Biodistribution of Gd-LDTA (conjugated with galactose BSA) protein using [111In]- in mature female Sprague-Dawley rat colon after injecting for 4 hour.; assay type: ADME, organism-based; conditions: in vivo; summary of the method: as §2
[22] = species on record: Rattus norvegicus; assay: Biodistribution of Gd-LDTA (conjugated with galactose BSA) protein using [111In]- in mature female Sprague-Dawley rat liver after injecting for 1 hour.; assay type: ADME, organism-based; conditions: in vivo; summary of the method: as §2
[23] = species on record: Rattus norvegicus; assay: Biodistribution of Gd-LDTA (conjugated with galactose BSA) protein using [111In]- in mature female Sprague-Dawley rat liver after injecting for 48 hour.; assay type: ADME, organism-based; conditions: in vivo; summary of the method: as §2
[24] = species on record: Rattus norvegicus; assay: Biodistribution of Gd-LDTA (conjugated with galactose BSA) protein using [111In]- in mature female Sprague-Dawley rat bone after injecting for 48 hour.; assay type: ADME, organism-based, Bone element; conditions: in vivo; summary of the method: as §2
[25] = species on record: Rattus norvegicus; assay: Biodistribution of Gd-LDTA (conjugated with galactose BSA) protein using [111In]- in mature female Sprague-Dawley rat bone after injecting for 96 hour.; assay type: ADME, organism-based, Bone element; conditions: in vivo
[26] = species on record: Rattus norvegicus; assay: Biodistribution of Gd-LDTA (conjugated with galactose BSA) protein using [111In]- in mature female Sprague-Dawley rat bone marrow after injecting for 1 hour.; assay type: ADME, organism-based; conditions: in vivo
[27] = species on record: Rattus norvegicus; assay: Biodistribution of In-LDTA (conjugated with galactose BSA)protein using [111In]- in mature female Sprague-Dawley rat kidney after injecting for 48 hour.; assay type: ADME, organism-based; conditions: in vivo; summary of the method: as §1
[28] = species on record: Rattus norvegicus; assay: Biodistribution of Gd-DTA (conjugated with BSA)protein using [153Gd]- in mature female Sprague-Dawley rat bone after injecting for 48 hour.; conditions: in vivo
[29] = species on record: Rattus norvegicus; assay: Biodistribution of Gd-LDTA (conjugated with galactose BSA) protein using [153Gd]- in mature female Sprague-Dawley rat blood after injecting for 48 hour.; conditions: in vivo

With `Nc1ccc(CC(C(=O)O)N(CCN(CC(=O)O)CC(=O)O)CCN(CC(=O)O)CC(=O)O)cc1` (centres undefined) the “Log K” value [1] was 22, the ID/organ [2] was 0.21% and the ID/organ [3] was 0.156%. For the same compound, the ID/organ [4] was 0.542%, the ID/organ [5] was 0.227% and the ID/organ [6] was 0.379%. It also gave an ID/organ [7] of 4.8%, an ID/organ [8] of 0.0446% and an ID/organ [9] of 65.4%. For the same compound, the ID/organ [10] was 15.6%, the ID/organ [11] was 61% and the ID/organ [12] was 0.149%. For the same compound, the ID/organ [13] was 0.255%, the ID/organ [14] was 3.33% and the ID/organ [15] was 0.244%. For the same compound, the ID/organ [16] was 0.418%, the ID/organ [17] was 2.83% and the ID/organ [18] was 0.045%. For the same compound, the ID/organ [19] was 0.109%, the ID/organ [20] was 6.07% and the ID/organ [21] was 4.09%. It also gave an ID/organ [22] of 91.3%, an ID/organ [23] of 34.8% and an ID/organ [24] of 8.7%. The ID/organ [25] was 9.55%, the ID/organ [26] was 0.031% and the ID/organ [27] was 0.14%. The ID/organ [28] was 35.9% and the ID/organ [29] was 0.037%.
